Scp1 inh: blocks human Scp-1 phosphatase activity; Q9GZU7; Recombinant Scp1, phosphopeptide, malachite green phosphate absorbance; inhibition, % at 20 µM; 0.88% of 340,000 active; AID 493091;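 active = inhibition above about 50% at 20 µM, limit read from the data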;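 also: plate controls were DMSO wells with enzyme for no effect and wells lacking enzyme for full effect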
Target sequence (Q9GZU7 76-261 limits assumed): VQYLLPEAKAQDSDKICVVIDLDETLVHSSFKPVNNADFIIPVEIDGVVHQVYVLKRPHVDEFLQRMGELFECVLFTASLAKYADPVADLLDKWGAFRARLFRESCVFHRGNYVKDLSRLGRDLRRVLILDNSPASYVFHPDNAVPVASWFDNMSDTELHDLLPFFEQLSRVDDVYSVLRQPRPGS
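Test system: SCP-1 phosphatase catalytic domain, residues 76-261 | Compound dosing: One concentration, 20 µM, with 1.0% DMSO | Schedule: 45 min room-temperature reaction, 5 min colour, 30 min stabiliser | Detection: Absorbance at 630 nm | Read-out basis: % inhibition of SCP-1 phosphate liberation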
LMPTP block: blocks human LMPTP phosphatase; P24666; recombinant LMPTP-A, OMFP fluorogenic substrate, fluorescence intensity; inhibition, % at 20 µM; 0.22% of 360,000 active;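 active = compounds that cut the enzyme signal by at least half of the control window in the single-dose screen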;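 also: plate controls were DMSO wells with enzyme plus substrate for no effect and substrate without enzyme for full effect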
Target sequence (P24666 whole entry, looked up): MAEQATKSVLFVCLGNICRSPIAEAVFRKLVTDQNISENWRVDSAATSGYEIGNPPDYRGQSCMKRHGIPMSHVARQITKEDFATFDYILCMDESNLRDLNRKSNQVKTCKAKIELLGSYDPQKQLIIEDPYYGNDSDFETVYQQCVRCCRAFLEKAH
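Test system – LMPTP-A enzyme · Amount – LMPTP-A at 0.625 nM final in the reaction · Buffer or medium – Bis-Tris pH 6.0, DTT, detergent · Reagent – OMFP 400 µM · Doses – single 20 µM dose · Schedule – reaction 50 min, room temperature, dark · Detection – fluorescence intensity of OMFP turnover product · Evaluation – percent inhibition versus substrate-only and uninhibited controls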
HKDC1 inh: blocks human hexokinase HKDC1 activity; Q2TB90; recombinant HKDC1, G6PDH/diaphorase resazurin coupled fluorescence; inhibition, % at 20 µM; 0.16% of 340,000 active; AID 493160;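 active = inhibition above about 35% when tested at 20 µM, limit read from the data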;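 also: plate controls were DMSO wells with enzyme for no effect and DMSO wells lacking enzyme for full effect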
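Material: recombinant HKDC1 hexokinase; Amount: HKDC1 at 5 µg/mL; Medium: Tris pH 8.0 buffer with MgCl2, Tween-20, BSA, BME; Schedule: 90 min reaction incubation at room temperature, dark; Technique: coupled resazurin fluorescence, excitation 525 nm, emission 613 nm.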
SUMO1 PPI mod: SUMO1-SIM interaction modulation; AID 602429; P63165; inhibition, % at 20 µM; 0.33% of 360,000 active; SUMO1 binding to a labelled peptide, TR-FRET, 1 h; in the data active = inhibition above about 37%
Target sequence (P63165 whole entry, looked up): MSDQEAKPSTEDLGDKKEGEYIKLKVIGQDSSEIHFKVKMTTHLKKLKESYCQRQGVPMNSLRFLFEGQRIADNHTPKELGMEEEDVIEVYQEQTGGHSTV
DNMT1 block: inhibitors of human DNMT1; inhibition (reported as % activation of signal), % at 10 µM; DNMT1 molecular beacon, Hinp1I cleavage, fluorescence; AID 588458; P26358; 0.83% of 360,000 active; in the data active = inhibition above about 50%
STEP block: blocks human striatal-enriched tyrosine phosphatase. recombinant STEP, OMFP fluorogenic substrate, fluorescence. inhibition, % at 20 µM. 0.25% of 360,000 active. AID 588621;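 active = inhibition at 20 µM, scaled per plate between control wells, above about 37%, limit read from the data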;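 also: 0% = DMSO with enzyme and substrate and 100% = substrate only without enzyme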
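medium = Bis-Tris buffer pH 6.0, 2.5 mM DTT, 0.005% Tween 20 | test system = STEP (striatal-enriched tyrosine phosphatase) enzyme, cell-free | measure = normalized % inhibition | compound dosing = 20 µM, 1% DMSO | also added = 25 µM OMFP | schedule = reaction 20 min, ambient temperature | measured by = fluorescence read at 480 nm ex / 540 nm em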
Scp-1 conf: Scp-1 (human) inhibition, single-dose confirmed | shares compounds with Scp1 inh | recombinant SCP-1 catalytic domain, phosphate release, malachite green absorbance | inhibition, % at 20 µM | 61% of 2,500 active | AID 540281;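 also: plate controls were DMSO with enzyme for no effect and buffer wells lacking enzyme for full effect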
MG interference: colorimetric interference in Scp-1 counter-screen; Colorimetric interference counterscreen, malachite green absorbance 630 nm; AID 540313; 2,500 tested, under 10 active; apparent inhibition (interference), % at 20 µM; shares compounds with Scp1 inh;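 also: compounds added after enzyme reaction finished so only phosphate colour detection is probed; plate controls were DMSO wells with completed Scp-1 reaction for no effect and substrate wells lacking enzyme for full effect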
Scp-1 Tm shift: validation of human Scp-1 inhibitors by thermal shift binding; shares compounds with Scp1 inh; Recombinant SCP1, Sypro Orange thermal shift Tm; thermal shift relative to vanadate control, % at 40 µM; 25% of 1,500 active;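 active = substances whose mean melting-temperature shift, as a percentage of the reference inhibitor's shift, reaches about 5.3%, limit read from the data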;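 also: 0% = Tm of DMSO wells and 100% = Tm with sodium orthovanadate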
Active calls of the source: *; · = not tested or not shown. Sampled rows, rich in hits. Any-hit rate of the full collection: about 1.8%.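 The calls were made as follows, unless noted: active = inhibition of at least 30% at 20 µM; inactive = the rest.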

SMILES | Scp1 inh | LMPTP block | HKDC1 inh | SUMO1 PPI mod | DNMT1 block | STEP block | Scp-1 conf | MG interference | others
COC(=O)c1ccc(COC(=O)c2ccc(CS(=O)(=O)c3ccc(C)cc3)cc2)cc1 | -7 | 0 | -3 | 1 | 17 | 2 | · | ·
CCC(CO)Oc1cc(NC(=O)c2ccc(F)cc2)c2ncn(C(C)C)c2c1 (centres undefined) | -3 | 0 | 11 | 1 | 0 | -2 | · | ·
CCN1C(=O)[C@H]2[C@@H](c3ccc(-c4ccccc4)cc3)N[C@@](CC(C)C)(C(=O)OC)[C@H]2C1=O | -6 | 2 | -1 | 1 | -2 | 2 | · | ·
CC1CC(C)CN(C(=O)c2ccc3c(c2)N(Cc2ccccc2)CCS3)C1 (centres undefined) | 79* | 5 | 2 | 2 | -2 | 2 | 0 | -13
O=C(Nc1cc(C(F)(F)F)ccc1N1CCCCC1)C1=COCCO1 | · | 5 | · | 3 | 16 | 3 | · | ·
S=c1nc(-c2ccccn2)c(-c2ccccn2)n[nH]1 | · | -1 | · | -3 | 2 | 2 | · | ·
O=C(CCc1ccccc1)Nc1ccc(S(=O)(=O)Nc2nccs2)cc1 | 1 | 0 | -3 | 3 | 2 | 0 | · | ·
Fc1ccc(Sc2ccccc2CNC2=NCCN2)cc1 | 52* | 0 | -2 | 4 | 4 | -5 | 84* | -14 | Scp-1 Tm shift=-4
O=C(COC(=O)c1ccc(S(=O)(=O)N2CCCCC2)cc1)NCc1ccco1 | 54* | -1 | 14 | 3 | 14 | 3 | 73* | -6 | Scp-1 Tm shift=3
CCCCc1c(-c2ccccc2OC)ncn1CCc1ccccc1Cl | · | 1 | · | 8 | · | · | · | ·
CCCN(CCC)Cc1cc(=O)oc2cc(C)cc(C)c12 | · | 1 | · | 5 | 8 | 1 | · | ·
O=C1OC(/C=C/c2ccccc2)=NC/1=C/C=C/c1ccccc1 | 70* | -1 | 7 | -10 | 13 | 7 | 13 | -3
C=CCNC(=O)COC(=O)c1c2c(nc3ccccc13)CCC2 | 66* | 3 | 1 | -3 | 24 | 2 | 65* | -11 | Scp-1 Tm shift=9.5*
CCCCNC(=O)C1CCC(CNS(=O)(=O)c2cccc3nsnc23)CC1 (centres undefined) | -5 | 0 | -6 | -38 | 0 | 2 | · | ·
CC(=O)NC(CC(=O)OCC(=O)Nc1ccc2c(c1)OCO2)c1ccccc1 (centres undefined) | -12 | -1 | -6 | -3 | -2 | 0 | · | ·
CCCCN(C)S(=O)(=O)c1cc2c(cc1Br)CCN2C(=O)C1CC1 | -7 | 0 | 10 | 0 | -8 | 2 | · | ·
O=C(CSc1nc2ccccc2[nH]1)NC1CCCC1 | 62* | 2 | -8 | 5 | 37 | 22 | 45* | -12 | Scp-1 Tm shift=-11
Cc1ccc(-c2nc3ncccc3o2)cc1NC(=O)COc1ccccc1 | -1 | 1 | -4 | 5 | -1 | 0 | · | ·
CC(C)N=C(N)N=C(N)Nc1ccc(Cl)cc1 | -14 | -1 | 0 | -5 | 7 | 0 | · | ·
CCC(CO)Oc1cc(NCc2ccccc2)c2ncn(C(C)C)c2c1 (centres undefined) | 0 | 0 | 16 | 0 | -12 | -2 | · | ·
CCOc1ccccc1NC(=O)N1CCC(NC(=O)c2cccc(C)c2)CC1 | 99* | 32 | 2 | 1 | 40 | 7 | 67* | -16 | Scp-1 Tm shift=-15
CNc1ncnc2c1ncn2[C@H]1CN(CCOC)C[C@@H](CO)O1 | · | -3 | · | 3 | 7 | -2 | · | ·
C[C@]12CC[C@H](O)C[C@@H]1CC[C@@H]1[C@@H]2CC[C@@]2(C)[C@H]1CCC(=O)[C@]21CCCO1 | 82* | 0 | -3 | 1 | 3 | 2 | -19 | -16
CCN(C[C@H]1N[C@@](C)(C(=O)OC)[C@H]2C(=O)N(C)C(=O)[C@@H]12)C(=O)Nc1ccc(C(F)(F)F)cc1 | -5 | -3 | -4 | 0 | 4 | 1 | · | ·
O=C(Nc1ccc2c(c1)OCO2)c1cc(C2CCCN(C(=O)C3CCCCC3)C2)on1 (centres undefined) | · | 1 | · | 1 | -3 | 2 | · | ·
SMILES | Scp1 inh | LMPTP block | HKDC1 inh | SUMO1 PPI mod | DNMT1 block | STEP block | Scp-1 conf | MG interference | others
CC1=NNC(=O)C1CCC(=O)N/N=C/c1c(Cl)cccc1Cl (centres undefined) | 5 | 0 | -14 | -1 | -2 | 1 | -8 | -6
COc1cc(C(=O)N/N=C/c2sc(=O)n(-c3ccccc3)c2Cl)cc(OC)c1OC | 50* | 0 | -11 | 1 | 1 | 5 | -21 | -17
CC(C)C[C@H]1CN(CCCC[C@@H]2CNC(=O)C(=O)N2CC2CCCCC2)C(=O)C(=O)N1Cc1ccccc1 | · | -1 | · | 5 | · | · | · | ·
CCOC(=O)C1=C(C)N=c2s/c(=C\c3ccc(C(=O)O)cc3)c(=O)n2C1c1ccc(OC)cc1OC (centres undefined) | 73* | 1 | -1 | -23 | -2 | 6 | 72* | -7 | Scp-1 Tm shift=6.9*
CC1(C)OC(=O)C2=C(C[C@@H](C3CC3)O[C@@H]2C2CC2)O1 | · | -1 | · | 2 | · | · | · | ·
O=C(NNC(=O)c1ccc(Br)s1)c1cccc(Cl)c1 | -2 | 1 | -4 | 4 | 8 | 2 | · | ·
CCn1cc(C(=O)NCc2ccc(OC)cc2)c(=O)c2ccc(C)nc21 | -5 | -2 | -4 | -1 | 0 | 0 | · | ·
